Laboratory results from ChEMBL document CHEMBL4715745, “Synthesis and biological evaluation of novel FK228 analogues as potential isoform selective HDAC inhibitors” (Eur J Med Chem, 2016).

Assays:
[1] = system: DMS-273; assay: Growth inhibition of human DMS-273 cells measured after 48 hrs by sulforhodamine B assay; assay type: functional
In short: (§1)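 Panel of 39 human cancer cell lines tested at the Japanese Foundation for Cancer Research. Five concentrations per compound, spanning 10⁻¹¹–10⁻⁷ M, 10⁻¹⁰–10⁻⁶ M or 10⁻⁸–10⁻⁴ M, were used to build dose-response curves. GI₅₀ is the concentration giving 50% growth inhibition relative to control.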

[2] = system: MKN-1; assay: Growth inhibition of human MKN-1 cells measured after 48 hrs by sulforhodamine B assay; assay type: functional; in short: as §1
[3] = system: DMS-114; assay: Growth inhibition of human DMS-114 cells measured after 48 hrs by sulforhodamine B assay; assay type: functional; in short: as §1
[4] = system: MKN-28; assay: Growth inhibition of human MKN-28 cells measured after 48 hrs by sulforhodamine B assay; assay type: functional; in short: as §1
[5] = system: MDA-MB-231; assay: Growth inhibition of human MDA-MB-231 cells measured after 48 hrs by sulforhodamine B assay; assay type: functional; in short: as §1
[6] = system: HCT-116; assay: Growth inhibition of human HCT-116 cells measured after 48 hrs by sulforhodamine B assay; assay type: functional; in short: as §1
[7] = system: MKN-45; assay: Growth inhibition of human MKN-45 cells measured after 48 hrs by sulforhodamine B assay; assay type: functional; in short: as §1
[8] = system: OVCAR-3; assay: Growth inhibition of human OVCAR-3 cells measured after 48 hrs by sulforhodamine B assay; assay type: functional; in short: as §1
[9] = system: OVCAR-8; assay: Growth inhibition of human OVCAR-8 cells measured after 48 hrs by sulforhodamine B assay; assay type: functional; in short: as §1
[10] = system: SNB-78; assay: Growth inhibition of human SNB-78 cells measured after 48 hrs by sulforhodamine B assay; assay type: functional; in short: as §1
[11] = system: SNB-75; assay: Growth inhibition of human SNB-75 cells measured after 48 hrs by sulforhodamine B assay; assay type: functional; in short: as §1
[12] = Growth inhibition of human HBC5 cells measured after 48 hrs by sulforhodamine B assay; assay type: functional; in short: as §1
[13] = system: LOX IMVI; assay: Growth inhibition of human LOX IMVI cells measured after 48 hrs by sulforhodamine B assay; assay type: functional; in short: as §1
[14] = system: St-4; assay: Growth inhibition of human St-4 cells measured after 48 hrs by sulforhodamine B assay; assay type: functional; in short: as §1
[15] = Selectivity index, ratio of IC50 for mouse HDAC6 expressed in 293T cells to IC50 for human HDAC1 expressed in 293T cells using Ac-KGLGK(Ac)-MCA as substrate incubated for 30 mins in presence of 0.1 mM DTT by fluorescence plate reader assay; conditions: 0.5 h
In short: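 Ratio of HDAC6 IC₅₀ to HDAC1 IC₅₀, taken as selectivity for class I HDAC1 over class II HDAC6. Both enzyme assays were run in the presence of 0.1 mM DTT.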

[16] = system: U-251; assay: Growth inhibition of human U-251 cells measured after 48 hrs by sulforhodamine B assay; assay type: functional; in short: as §1
[17] = system: ACHN; assay: Growth inhibition of human ACHN cells measured after 48 hrs by sulforhodamine B assay; assay type: functional; in short: as §1
[18] = system: SF-295; assay: Growth inhibition of human SF-295 cells measured after 48 hrs by sulforhodamine B assay; assay type: functional; in short: as §1
[19] = Growth inhibition of human HBC4 cells measured after 48 hrs by sulforhodamine B assay; assay type: functional; in short: as §1
[20] = system: DU-145; assay: Growth inhibition of human DU-145 cells measured after 48 hrs by sulforhodamine B assay; assay type: functional; in short: as §1
[21] = system: SF-268; assay: Growth inhibition of human SF-268 cells measured after 48 hrs by sulforhodamine B assay; assay type: functional; in short: as §1
[22] = system: SF-539; assay: Growth inhibition of human SF-539 cells measured after 48 hrs by sulforhodamine B assay; assay type: functional; in short: as §1
[23] = biological target: Histone deacetylase 1 (Homo sapiens, UniProt Q13547); assay: Inhibition of human HDAC1 expressed in 293T cells using Ac-KGLGK(Ac)-MCA as substrate incubated for 30 mins in presence of 0.1 mM DTT by fluorescence plate reader assay; set-up: species or system HEK293T
Histone deacetylase 1, sequence (Q13547 whole entry): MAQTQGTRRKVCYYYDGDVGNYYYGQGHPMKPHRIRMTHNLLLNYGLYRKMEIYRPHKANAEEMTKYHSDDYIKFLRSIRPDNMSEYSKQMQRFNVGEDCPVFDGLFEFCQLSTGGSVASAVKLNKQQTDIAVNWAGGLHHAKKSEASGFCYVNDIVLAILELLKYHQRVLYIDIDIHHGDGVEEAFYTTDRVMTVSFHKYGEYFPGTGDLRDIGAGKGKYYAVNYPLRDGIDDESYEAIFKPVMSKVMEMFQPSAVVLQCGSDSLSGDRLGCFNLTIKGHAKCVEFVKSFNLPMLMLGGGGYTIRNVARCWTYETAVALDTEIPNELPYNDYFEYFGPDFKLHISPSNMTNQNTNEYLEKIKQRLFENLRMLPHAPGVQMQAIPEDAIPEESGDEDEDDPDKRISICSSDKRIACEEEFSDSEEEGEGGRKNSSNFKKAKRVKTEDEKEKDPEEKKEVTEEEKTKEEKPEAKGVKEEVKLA

[24] = system: MCF7; assay: Growth inhibition of human MCF7 cells measured after 48 hrs by sulforhodamine B assay; assay type: functional; in short: as §1
[25] = system: HT-29; assay: Growth inhibition of human HT-29 cells measured after 48 hrs by sulforhodamine B assay; assay type: functional; in short: as §1
[26] = system: NCI-H226; assay: Growth inhibition of human NCI-H226 cells measured after 48 hrs by sulforhodamine B assay; assay type: functional; in short: as §1
[27] = biological target: T1, Protein deacetylase HDAC6 (Mus musculus, UniProt Q9Z2V5); assay: Inhibition of mouse HDAC6 expressed in 293T cells using Ac-KGLGK(Ac)-MCA as substrate incubated for 30 mins in presence of 0.1 mM DTT by fluorescence plate reader assay; set-up: species or system HEK293T
T1 sequence (Q9Z2V5 whole entry): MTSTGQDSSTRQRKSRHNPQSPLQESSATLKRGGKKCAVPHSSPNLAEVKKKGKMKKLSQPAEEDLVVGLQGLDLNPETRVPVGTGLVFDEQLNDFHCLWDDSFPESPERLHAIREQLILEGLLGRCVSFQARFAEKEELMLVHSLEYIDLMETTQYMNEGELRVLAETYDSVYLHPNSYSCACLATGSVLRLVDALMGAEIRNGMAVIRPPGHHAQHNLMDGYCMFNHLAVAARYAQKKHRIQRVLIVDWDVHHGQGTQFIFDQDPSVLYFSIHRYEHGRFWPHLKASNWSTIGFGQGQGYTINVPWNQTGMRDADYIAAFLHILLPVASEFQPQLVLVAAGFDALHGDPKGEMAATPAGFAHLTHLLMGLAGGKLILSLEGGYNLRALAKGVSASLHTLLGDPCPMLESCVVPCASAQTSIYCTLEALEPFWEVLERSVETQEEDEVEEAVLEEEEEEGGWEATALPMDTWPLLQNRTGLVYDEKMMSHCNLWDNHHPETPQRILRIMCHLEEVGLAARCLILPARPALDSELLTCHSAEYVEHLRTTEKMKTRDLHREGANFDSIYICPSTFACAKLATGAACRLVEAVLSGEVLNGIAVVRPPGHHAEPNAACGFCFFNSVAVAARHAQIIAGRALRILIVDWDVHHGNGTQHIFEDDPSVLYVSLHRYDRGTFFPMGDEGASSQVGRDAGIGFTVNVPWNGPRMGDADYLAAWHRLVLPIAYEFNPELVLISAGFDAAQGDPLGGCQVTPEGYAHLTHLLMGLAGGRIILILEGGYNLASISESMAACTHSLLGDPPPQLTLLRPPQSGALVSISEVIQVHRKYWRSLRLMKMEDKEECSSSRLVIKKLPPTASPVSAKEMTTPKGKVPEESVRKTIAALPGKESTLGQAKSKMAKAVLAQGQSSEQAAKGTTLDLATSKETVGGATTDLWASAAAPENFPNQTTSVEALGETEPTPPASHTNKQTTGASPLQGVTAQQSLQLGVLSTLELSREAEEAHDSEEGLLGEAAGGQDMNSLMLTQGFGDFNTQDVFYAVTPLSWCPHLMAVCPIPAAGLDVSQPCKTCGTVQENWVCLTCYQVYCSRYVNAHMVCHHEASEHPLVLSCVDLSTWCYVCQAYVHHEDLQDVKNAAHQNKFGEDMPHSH
In short: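 HDAC enzyme assay run in the presence of 0.1 mM dithiothreitol (DTT); IC₅₀ determined.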

[28] = system: NCI-H460; assay: Growth inhibition of human NCI-H460 cells measured after 48 hrs by sulforhodamine B assay; assay type: functional; in short: as §1
[29] = Growth inhibition of human BSY1 cells measured after 48 hrs by sulforhodamine B assay; assay type: functional; conditions: BSY-1; in short: as §1
[30] = system: SK-OV-3; assay: Growth inhibition of human SK-OV-3 cells measured after 48 hrs by sulforhodamine B assay; assay type: functional; in short: as §1
[31] = system: MKN-74; assay: Growth inhibition of human MKN-74 cells measured after 48 hrs by sulforhodamine B assay; assay type: functional; in short: as §1
[32] = system: NCI-H23; assay: Growth inhibition of human NCI-H23 cells measured after 48 hrs by sulforhodamine B assay; assay type: functional; in short: as §1
[33] = system: KM12; assay: Growth inhibition of human KM12 cells measured after 48 hrs by sulforhodamine B assay; assay type: functional; in short: as §1
[34] = system: PC-3; assay: Growth inhibition of human PC-3 cells measured after 48 hrs by sulforhodamine B assay; assay type: functional; in short: as §1
[35] = system: OVCAR-4; assay: Growth inhibition of human OVCAR-4 cells measured after 48 hrs by sulforhodamine B assay; assay type: functional; in short: as §1
[36] = system: HCC 2998; assay: Growth inhibition of human HCC 2998 cells measured after 48 hrs by sulforhodamine B assay; assay type: functional; in short: as §1
[37] = system: OVCAR-5; assay: Growth inhibition of human OVCAR-5 cells measured after 48 hrs by sulforhodamine B assay; assay type: functional; in short: as §1
[38] = system: RXF 631; assay: Growth inhibition of human RXF 631 cells measured after 48 hrs by sulforhodamine B assay; assay type: functional; in short: as §1
[39] = system: NCI-H522; assay: Growth inhibition of human NCI-H522 cells measured after 48 hrs by sulforhodamine B assay; assay type: functional; in short: as §1
[40] = system: MKN-7; assay: Growth inhibition of human MKN-7 cells measured after 48 hrs by sulforhodamine B assay; assay type: functional; in short: as §1
[41] = system: HCT-15; assay: Growth inhibition of human HCT-15 cells measured after 48 hrs by sulforhodamine B assay; assay type: functional; in short: as §1
[42] = system: A549; assay: Growth inhibition of human A549 cells measured after 48 hrs by sulforhodamine B assay; assay type: functional; in short: as §1

## CC(C)[C@H]1NC(=O)C[C@H]2/C=C/CCSSC[C@@H](NC1=O)C(=O)N[C@@H](Cc1ccccc1)C(=O)NCC(=O)O2
[1]
  GI50: 1500 nM
[2]
  GI50: 290 nM
[3]
  GI50: 620 nM
[4]
  GI50: 2100 nM
[5]
  GI50: 1200 nM
[6]
  GI50: 250 nM
[7]
  GI50: 1800 nM
[8]
  GI50: 1100 nM
[9]
  GI50: 1400 nM
[10]
  GI50: 540 nM
[11]
  GI50: 1300 nM
[12]
  GI50: 1900 nM
[13]
  GI50: 160 nM
[14]
  GI50: 2000 nM
[15]
  Ratio IC50: 9
[16]
  GI50: 1500 nM
[17]
  GI50: 11000 nM
[18]
  GI50: 1800 nM
[19]
  GI50: 690 nM
[20]
  GI50: 590 nM
[21]
  GI50: 220 nM
[22]
  GI50: 860 nM
[23]
  IC50: 40.8 nM
[24]
  GI50: 1900 nM
[25]
  GI50: 570 nM
[26]
  GI50: 1200 nM
[27]
  IC50: 355 nM
[28]
  GI50: 1100 nM
[29]
  GI50: 1300 nM
[30]
  GI50: 1200 nM
[31]
  GI50: 500 nM
[32]
  GI50: 1100 nM
[33]
  GI50: 740 nM
[34]
  GI50: 1100 nM
[35]
  GI50: 1900 nM
[36]
  GI50: 1100 nM
[37]
  GI50: 1400 nM
[38]
  GI50: 1800 nM
[39]
  GI50: 200 nM
[40]
  GI50: 1900 nM
[41]
  GI50: 26000 nM
[42]
  GI50: 880 nM
